In ChEMBL document CHEMBL1155468, “Syntheses and evaluation of anticonvulsant profile and teratogenicity of novel amide derivatives of branched aliphatic carboxylic acids with 4-aminobenzensulfonamide” (J Med Chem, 2010):
Calls of active or inactive are those of the source. No cut-off for these calls is given here.

What was measured:
Mus musculus [1] = assay: Anticonvulsant activity in CF1 albino mouse assessed as inhibition of subcutaneous pentylenetetrazole-induced seizures at 30 mg/kg, ip after 0.5 hrs; assay type: functional, organism-based; design: dose 30 mg/kg
Summary of the method: (§1)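 Adult male CF no. 1 albino mice (18-25 g) dosed ip with compound suspended in 0.5% methylcellulose (0.01 mL/g). Convulsant: pentylenetetrazol dissolved in 0.9% saline as a 0.85% solution for mice, given subcutaneously.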

Mus musculus [2] = assay: Anticonvulsant activity in CF1 albino mouse assessed as inhibition of subcutaneous pentylenetetrazole-induced seizures at 100 mg/kg, ip after 0.5 hrs; assay type: functional, organism-based; design: dose 100 mg/kg; summary of the method: as §1
Mus musculus [3] = assay: Anticonvulsant activity in CF1 albino mouse assessed as inhibition of subcutaneous pentylenetetrazole-induced seizures at 300 mg/kg, ip after 0.5 hrs; assay type: functional, organism-based; design: dose 300 mg/kg; summary of the method: as §1
Mus musculus [4] = assay: Anticonvulsant activity in CF1 albino mouse assessed as inhibition of subcutaneous pentylenetetrazole-induced seizures at 30 mg/kg, ip after 4 hrs; assay type: functional, organism-based; design: dose 30 mg/kg; summary of the method: as §1
Mus musculus [5] = assay: Anticonvulsant activity in CF1 albino mouse assessed as inhibition of subcutaneous pentylenetetrazole-induced seizures at 100 mg/kg, ip after 4 hrs; assay type: functional, organism-based; design: dose 100 mg/kg; summary of the method: as §1
Mus musculus [6] = assay: Teratogenic effect in SWV mouse assessed as resorptions at 729 mg/kg, ip administered on morning of day 8 of gestation; assay type: toxicity, organism-based; design: dose 729 mg/kg, route intraperitoneal; conditions: in vivo
Summary of the method: (§2)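 SWV inbred mice: two-month-old nulligravid females mated overnight with males and checked for vaginal plugs next morning; gestation onset taken as 10 p.m. the previous night. On gestation day 8.5 each dam got one ip injection, 0.55–2.7 mmol/kg, in 25% aqueous Cremophor EL (vehicle controls dosed alike), 10 μL/g body weight. Litters and implants tallied; resorptions and live fetuses reported as counts with percentages.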

Mus musculus [7] = assay: Teratogenic effect in SWV mouse assessed as resorptions at 486 mg/kg, ip administered on morning of day 8 of gestation; assay type: toxicity, organism-based; design: dose 486 mg/kg, route intraperitoneal; conditions: in vivo; summary of the method: as §2
Mus musculus [8] = assay: Teratogenic effect in SWV mouse assessed as resorptions at 294 mg/kg, ip administered on morning of day 8 of gestation; assay type: toxicity, organism-based; design: dose 294 mg/kg, route intraperitoneal; conditions: in vivo; summary of the method: as §2
Mus musculus [9] = assay: Teratogenic effect in SWV mouse assessed as resorptions at 148 mg/kg, ip administered on morning of day 8 of gestation; assay type: toxicity, organism-based; design: dose 148 mg/kg, route intraperitoneal; conditions: in vivo; summary of the method: as §2
Mus musculus [10] = assay: Teratogenic effect in SWV mouse assessed as fetuses with neural tube deffects at 729 mg/kg, ip administered on morning of day 8 of gestation; assay type: toxicity, organism-based; design: dose 729 mg/kg, route intraperitoneal; conditions: in vivo
Summary of the method: (§3)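 Two-month-old nulligravid SWV females were mated overnight and checked for vaginal plugs the next morning; gestation onset was set at 10 p.m. the previous night. On gestation day 8.5, each dam received a single ip injection (0.55-2.7 mmol/kg range) or vehicle (25% aqueous Cremophor EL) at 10 μL/g body weight. Litters were scored for implants, resorptions, live and dead fetuses, and fetuses with neural tube defects.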

Mus musculus [11] = assay: Teratogenic effect in SWV mouse assessed as fetuses with neural tube deffects at 486 mg/kg, ip administered on morning of day 8 of gestation; assay type: toxicity, organism-based; design: dose 486 mg/kg, route intraperitoneal; conditions: in vivo; summary of the method: as §3
Mus musculus [12] = assay: Teratogenic effect in SWV mouse assessed as fetuses with neural tube deffects at 294 mg/kg, ip administered on morning of day 8 of gestation; assay type: toxicity, organism-based; design: dose 294 mg/kg, route intraperitoneal; conditions: in vivo; summary of the method: as §3
Mus musculus [13] = assay: Teratogenic effect in SWV mouse assessed as fetuses with neural tube deffects at 148 mg/kg, ip administered on morning of day 8 of gestation; assay type: toxicity, organism-based; design: dose 148 mg/kg, route intraperitoneal; conditions: in vivo; summary of the method: as §3
Mus musculus [14] = assay: Teratogenic effect in SWV mouse assessed as live fetuses at 729 mg/kg, ip administered on morning of day 8 of gestation; assay type: toxicity, organism-based; design: dose 729 mg/kg, route intraperitoneal; conditions: in vivo; summary of the method: as §2
Mus musculus [15] = assay: Teratogenic effect in SWV mouse assessed as live fetuses at 486 mg/kg, ip administered on morning of day 8 of gestation; assay type: toxicity, organism-based; design: dose 486 mg/kg, route intraperitoneal; conditions: in vivo; summary of the method: as §2
Mus musculus [16] = assay: Teratogenic effect in SWV mouse assessed as live fetuses at 294 mg/kg, ip administered on morning of day 8 of gestation; assay type: toxicity, organism-based; design: dose 294 mg/kg, route intraperitoneal; conditions: in vivo; summary of the method: as §3
Mus musculus [17] = assay: Teratogenic effect in SWV mouse assessed as live fetuses at 148 mg/kg, ip administered on morning of day 8 of gestation; assay type: toxicity, organism-based; design: dose 148 mg/kg, route intraperitoneal; conditions: in vivo; summary of the method: as §3
Mus musculus [18] = assay: Anticonvulsant activity in CF1 albino mouse assessed as inhibition of maximal electroshock-induced seizures at 30 mg/kg, ip after 0.5 hrs; assay type: functional, organism-based; design: dose 30 mg/kg
Summary of the method: (§4)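 Test compounds suspended in 0.5% methylcellulose and given ip to adult male CF no. 1 albino mice (18-25 g) at 0.01 mL/g body weight before maximal electroshock challenge.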

Mus musculus [19] = assay: Anticonvulsant activity in CF1 albino mouse assessed as inhibition of maximal electroshock-induced seizures at 100 mg/kg, ip after 0.5 hrs; assay type: functional, organism-based; design: dose 100 mg/kg; summary of the method: as §4
Mus musculus [20] = assay: Anticonvulsant activity in CF1 albino mouse assessed as inhibition of maximal electroshock-induced seizures at 300 mg/kg, ip after 0.5 hrs; assay type: functional, organism-based; design: dose 300 mg/kg; summary of the method: as §4
Mus musculus [21] = assay: Anticonvulsant activity in CF1 albino mouse assessed as inhibition of maximal electroshock-induced seizures at 30 mg/kg, ip after 4 hrs; assay type: functional, organism-based; design: dose 30 mg/kg; summary of the method: as §4
Mus musculus [22] = assay: Anticonvulsant activity in CF1 albino mouse assessed as inhibition of maximal electroshock-induced seizures at 100 mg/kg, ip after 4 hrs; assay type: functional, organism-based; design: dose 100 mg/kg; summary of the method: as §4
Mus musculus [23] = assay: Anticonvulsant activity in CF1 albino mouse assessed as inhibition of maximal electroshock-induced seizures at 300 mg/kg, ip after 4 hrs; assay type: functional, organism-based; design: dose 300 mg/kg; summary of the method: as §4
Mus musculus [24] = assay: Anticonvulsant activity in CF1 albino mouse assessed as inhibition of subcutaneous pentylenetetrazole-induced seizures at 300 mg/kg, ip after 4 hrs; assay type: functional, organism-based; design: dose 300 mg/kg; summary of the method: as §1
Mus musculus [25] = assay: Neurotoxicity in CF1 albino mouse assessed as motor impairment at 30 mg/kg, ip after 0.5 hrs; assay type: toxicity, organism-based; design: dose 30 mg/kg, route intraperitoneal; conditions: in vivo
Mus musculus [26] = assay: Neurotoxicity in CF1 albino mouse assessed as motor impairment at 100 mg/kg, ip after 0.5 hrs; assay type: toxicity, organism-based; design: dose 100 mg/kg, route intraperitoneal; conditions: in vivo
Mus musculus [27] = assay: Neurotoxicity in CF1 albino mouse assessed as motor impairment at 300 mg/kg, ip after 0.5 hrs; assay type: toxicity, organism-based; design: dose 300 mg/kg, route intraperitoneal; conditions: in vivo
Mus musculus [28] = assay: Neurotoxicity in CF1 albino mouse assessed as motor impairment at 30 mg/kg, ip after 4 hrs; assay type: toxicity, organism-based; design: dose 30 mg/kg, route intraperitoneal; conditions: in vivo
Mus musculus [29] = assay: Neurotoxicity in CF1 albino mouse assessed as motor impairment at 100 mg/kg, ip after 4 hrs; assay type: toxicity, organism-based; design: dose 100 mg/kg, route intraperitoneal; conditions: in vivo
Mus musculus [30] = assay: Neurotoxicity in CF1 albino mouse assessed as motor impairment at 300 mg/kg, ip after 4 hrs; assay type: toxicity, organism-based; design: dose 300 mg/kg, route intraperitoneal; conditions: in vivo
Rattus norvegicus [31] = organism: Rattus norvegicus; assay: Protective index, ratio of TD50 for rat to ED50 for maximal electroshock-induced rat seizure model
Rattus norvegicus [32] = assay: Neurotoxicity in Sprague-Dawley rat assessed as motor impairment at 30 mg/kg, po after 0.25 to 4 hrs; conditions: in vivo
Rattus norvegicus [33] = assay: Anticonvulsant activity in po dosed rat assessed as inhibition of maximal electroshock-induced seizures
Rattus norvegicus [34] = assay: Anticonvulsant activity in Sprague-Dawley rat assessed as inhibition of maximal electroshock-induced seizures at 30 mg/kg, po after 1 hr
Rattus norvegicus [35] = assay: Anticonvulsant activity in Sprague-Dawley rat assessed as inhibition of maximal electroshock-induced seizures at 30 mg/kg, po after 2 hrs
Rattus norvegicus [36] = assay: Anticonvulsant activity in Sprague-Dawley rat assessed as inhibition of maximal electroshock-induced seizures at 30 mg/kg, po after 4 hrs

For `CCC(CC)C(=O)Nc1ccc(S(N)(=O)=O)cc1`, the Activity (Mus musculus [1]) was “inactive”, the Activity (Mus musculus [2]) was “inactive” and the Activity (Mus musculus [3]) was “inactive”. The Activity (Mus musculus [4]) was “inactive”, the Activity (Mus musculus [5]) was “inactive” and the Activity (Mus musculus [6]) was 53.2%. For the same compound, the Activity (Mus musculus [7]) was 52.1%, the Activity (Mus musculus [8]) was 15.8% and the Activity (Mus musculus [9]) was 7.7%. It also gave an Activity (Mus musculus [10]) of 20.3%, an Activity (Mus musculus [11]) of 25.9% and an Activity (Mus musculus [12]) of 4.5%. For the same compound, the Activity (Mus musculus [13]) was 0.8%, the Activity (Mus musculus [14]) was 46.8% and the Activity (Mus musculus [15]) was 47.9%. For the same compound, the Activity (Mus musculus [16]) was 84.2%, the Activity (Mus musculus [17]) was 93.3% and the Activity (Mus musculus [18]) was “Active”. For the same compound, the Activity (Mus musculus [19]) was “Active”, the Activity (Mus musculus [20]) was “Active” and the Activity (Mus musculus [21]) was “Active”. For the same compound, the Activity (Mus musculus [22]) was “Active”, the Activity (Mus musculus [23]) was “Active” and the Activity (Mus musculus [24]) was “inactive”. The Activity (Mus musculus [25]) was “Non-toxic”, the Activity (Mus musculus [26]) was “Non-toxic” and the Activity (Mus musculus [27]) was “Non-toxic”. For the same compound, the Activity (Mus musculus [28]) was “Non-toxic”, the Activity (Mus musculus [29]) was “Non-toxic” and the Activity (Mus musculus [30]) was “Non-toxic”. The “Ratio TD50/ED50” value (Rattus norvegicus [31]) was >50.5, the Activity (Rattus norvegicus [32]) was “Non-toxic” and the ED50 (Rattus norvegicus [33]) was 9.9 mg/kg. The Activity (Rattus norvegicus [34]) was “Active”, the Activity (Rattus norvegicus [35]) was “Active” and the Activity (Rattus norvegicus [36]) was “Active”.
